Assay outcomes as filed in PubChem BioAssay.
M4 antag: CHRM4 antagonism in calcium assay; CHO-hM4 cells, ACh EC80, Fluo-8 calcium fluorescence; inhibition, % at 3 µM; 360,000 tested, 0.73% active; AID 624125;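 active = inhibition above its plate's cutoff, the mean inhibition of sample wells plus 3 SD, cut at about 27% in these data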
Target sequence (P08173 whole entry, looked up): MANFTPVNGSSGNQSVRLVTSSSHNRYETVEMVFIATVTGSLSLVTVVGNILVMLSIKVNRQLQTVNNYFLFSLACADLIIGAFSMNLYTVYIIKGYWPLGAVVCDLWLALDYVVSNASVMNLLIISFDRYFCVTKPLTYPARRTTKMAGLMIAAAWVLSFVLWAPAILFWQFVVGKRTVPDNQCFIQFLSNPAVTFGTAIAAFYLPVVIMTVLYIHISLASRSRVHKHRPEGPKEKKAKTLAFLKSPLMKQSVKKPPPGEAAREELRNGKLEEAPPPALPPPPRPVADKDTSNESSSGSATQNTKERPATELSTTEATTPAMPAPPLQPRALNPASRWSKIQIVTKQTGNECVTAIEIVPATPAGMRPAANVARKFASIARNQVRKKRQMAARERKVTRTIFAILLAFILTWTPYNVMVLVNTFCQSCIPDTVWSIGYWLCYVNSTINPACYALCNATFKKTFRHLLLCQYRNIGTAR
M5 antag: antagonists of human muscarinic M5 receptor (CHRM5); P08912; CHO-hM5 cells, Fluo-8 calcium fluorescence, ACh EC80; inhibition, % at 3 µM; 360,000 tested, 0.59% active;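 active = inhibition above a per-plate cutoff, the mean of that plate's test compounds plus 3 SD, cut at about 27% in these data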
CHRM4 agonist: agonists of human muscarinic M4 receptor (CHRM4). P08173. CHO-K1 hM4/Gqi5, Fluo-8 calcium fluorescence; vehicle 0%, full acetylcholine response 100%. activation, % at 3 µM. 360,000 tested, 0.14% active. AID 624127;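 active = activation above the run mean over all test wells plus 3 SD, cut at about 32% in these data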;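 note: peak over basal fluorescence ratio per well then scaled between controls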
M5 PAM: positive allosteric modulators of human muscarinic M5 receptor; AID 624038; activation, % at 3 µM; CHO-K1 hM5, Fluo-8 calcium, ACh EC20 PAM; 0% = ACh EC20, 100% = ACh EC100; 360,000 tested, 0.3% active;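 active = activation above the run cutoff, the mean activation of all test compounds plus 3 SD, cut at about 18% in these data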
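System – CHO-K1 hM5 cells · Compound – 3 µM, single dose · Incubation – compound preincubation 140 s before EC20 acetylcholine addition · Technique – Fluo-8 calcium fluorescence · Measure – Max/basal fluorescence ratio as % of EC20–EC100 ACh window · Benchmarks – low control EC20 acetylcholine (0%), high control EC100 acetylcholine (100%) · Replication – singlicate, one well per test compound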
CHRM4 PAM: CHRM4 positive allosteric modulation; activation, % at 3 µM; CHO-K1 hM4/Gqi5, Fluo-8 calcium fluorescence, ACh EC20; 0% = ACh EC20, 100% = maximal ACh; P08173; 360,000 tested, 0.4% active;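 active = activation above its plate's cutoff, the mean activation of sample wells plus 3 SD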
CHRM5 agonist: CHRM5 agonism in calcium assay; CHO-K1 hM5 cells, Fluo-8 calcium fluorescence; 0% DMSO wells, 100% maximal acetylcholine response; 360,000 tested, 0.19% active; activation, % at 3 µM;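 active = activation above the run's mean over test compounds plus 3 SD, cut at about 23% in these data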;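 note: signal is peak over basal fluorescence ratio across the kinetic read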
Hits are given with their value; i = inactive. A selection: hits, their analogues and other compounds. The true share with any hit is near 1.8%.

SMILES	M4 antag	M5 antag	CHRM4 agonist	M5 PAM	CHRM4 PAM	CHRM5 agonist
CCC1CCCCN1CCNS(=O)(=O)c1ccc2c(c1)oc(=O)n2C (stereo unspecified)	29.2	i	i	i	i	i
Cc1ccccc1S(=O)(=O)Cc1ccc(C(=O)N2CCN(c3cccc(C)c3C)CC2)o1	34.2	i	i	i	i	i
Cc1nc(Cl)sc1C(=O)Nc1cc(F)cc(F)c1	i	i	i	i	i	i
CCOC(=O)c1c(NC(=O)COc2cccc3c2CCN(CC)C3=O)sc2c1CCC2	i	i	i	i	22	i
COc1ccc(CCNc2ccc(C(CC(N)=O)NC(=O)c3cc(C)cc(C)c3)cc2[N+](=O)[O-])cc1 (stereo unspecified)	i	i	i	i	i	i
Cc1cc(C)cc(NS(=O)(=O)c2cc(Br)cnc2N)c1	i	i	i	i	i	i
COc1cc(/C=N/NC(=O)CNC(=O)c2ccco2)ccc1O	i	27	i	i	i	i
Cc1ccc(NN2C(=O)C=C(c3ccccc3)C2=O)cc1	35	i	i	i	i	i
CNC(=O)c1ccc(NC(=O)CC2SC(N3CCCC3)=NC2=O)cc1 (stereo unspecified)	i	i	i	i	22	i
COc1ccc(NC(=O)CN2C(=O)/C(=C3\SC(=S)N(C4CCS(=O)(=O)C4)C3=O)c3ccccc32)cc1 (stereo unspecified)	i	i	i	i	i	i
Cc1cccc(NC(=O)CCCN2C(=O)C3CC=CCC3C2=O)c1 (stereo unspecified)	i	i	i	i	i	i
Cc1ccc(C)c(N2CCN(S(=O)(=O)c3ccc4c(c3)NC(=O)CO4)CC2)c1	i	i	i	i	i	i
O=C(c1c(F)cccc1F)N1CCCC(c2nc(-c3ccc(Cl)cc3)no2)C1 (stereo unspecified)	i	28	i	i	i	i
O=C1NCCN1CCNc1nc(NCc2ccccc2)nc2ccsc12	52.2	i	45.9	i	i	i
O=C1C=CC(=Nc2ccc(F)cc2)O1	i	i	i	22	i	i
OC[C@@H]1CN(Cc2ccc(Cl)cc2)C[C@H](n2cnc3c(N4CCCC4)ncnc32)O1	i	i	i	i	i	i
CCN(CC)c1ccc(/C=C/c2cc(-c3ccccc3)c3ccccc3n2)cc1	31	i	i	i	i	i
NS(=O)(=O)c1ccc(CNC(=O)c2cc(-c3cccs3)nc3ccccc23)cc1	30	i	i	i	i	i
COC(=O)c1ccc2c(C)c(C(C)(C)O)[nH]c2c1	i	i	i	i	i	i
O=C(Nc1ccccc1)Nc1ncc([N+](=O)[O-])s1	i	28	i	i	i	i
COc1ccc(CCNC(=O)CSc2nnnn2-c2ccccc2)cc1	i	33.5	i	42.5	i	i
O=C(O)C1CCCCC1C(=O)NCc1ccc(F)cc1 (stereo unspecified)	i	i	i	i	33.7	i
O=C(C=Cc1ccccc1)c1cccs1	i	i	i	i	i	i
Cc1ccc(CN(C)C(=O)c2cccc(S(=O)(=O)N3CCc4ccccc4C3)c2)o1	i	i	i	i	i	i
Cc1ccc(CNC(=O)C2CCC(=O)N(CC3CCCCC3)C2)o1 (stereo unspecified)	i	i	i	i	i	i
SMILES	M4 antag	M5 antag	CHRM4 agonist	M5 PAM	CHRM4 PAM	CHRM5 agonist
Cc1ccc(N(CC(=O)NCc2ccco2)C(=O)CNS(=O)(=O)c2ccccc2)c(C)c1	i	i	i	i	i	i
CCOC(=O)c1c(S(=O)(=O)NCC(=O)Nc2cc(C)ccc2C)c(C)n(C)c1C	i	i	i	i	i	i
CCOc1ccc(NC(=O)/C(C#N)=C\c2ccc(N3CCCC3)c(C)c2)cc1	i	49.7	i	i	i	40.3
CCOc1ccc(CCNC(=O)CS(=O)Cc2nc(-c3ccccc3C)oc2C)cc1OCC (stereo unspecified)	i	i	i	i	i	i
CCN1/C(=C/c2sc(-c3ccccc3C)c[n+]2C)Sc2ccccc21	i	37	i	i	i	i
CCCCNC(=O)C1(C)CCCCN1C(=O)c1cncc(Br)c1 (stereo unspecified)	i	i	i	i	i	i
COc1ccc(-c2csc(C(C)(O)c3cccc(F)c3)n2)cc1 (stereo unspecified)	37.1	i	i	i	i	i
CN1CCN(C2=CC3=CC(=C(C#N)C#N)CCC3CC2)CC1 (stereo unspecified)	71	72	538	i	i	492
Cc1cccc(Nc2nnc(SCC(=O)Nc3cccnc3Cl)s2)c1	i	i	i	i	i	i
CC1(C)C(=O)OC(c2ccccc2)C2(CCCC2)C1=O (stereo unspecified)	i	i	i	i	i	i
COC(=O)[C@H](Cc1ccccc1)NC(=O)Cn1cnc2c(NCc3ccccc3)ncnc21	i	i	i	i	i	i
CCOC(=O)C1(CCOc2ccccc2)CCN(Cc2ccc(OC)c(O)c2)CC1	i	i	i	i	i	i
CN(C)c1ccc(/C=C/c2nc3ccccc3c(=O)n2CCO)cc1	i	i	42	i	i	i
Cc1ccc(C(C)C)c(OCc2ccc(C(=O)N/N=C/c3cccc(O)c3O)cc2)c1	i	i	i	i	i	i
Cc1cccc(NC(=O)C(=O)C2C(=O)Nc3ccccc32)c1 (stereo unspecified)	i	i	i	18.7	i	i
O=C(O)c1cc(NS(=O)(=O)c2ccc(F)cc2)cc(NS(=O)(=O)c2ccc(F)cc2)c1	i	i	i	i	i	i
CC(C)(C)c1ccc(NC(=O)COC(=O)C2(C)CC2(Cl)Cl)cc1 (stereo unspecified)	i	i	i	i	i	i
CN(CC(=O)Nc1ccc(C#N)cc1)Cc1ccc(Cl)cc1Cl	i	27	i	i	i	i
NC(=O)c1nc(C(=O)N2CCCCC2)c2ccccc2n1	i	i	i	i	i	i
COc1ccc(NC(=O)C2(N(C(=O)Cn3nnnc3N)c3ccc(OC)cc3)CCCCC2)cc1	i	i	i	i	i	i
Nc1nnc(SCC(=O)Nc2cccnc2Cl)s1	i	i	i	i	23	i
CCOC(=O)Cn1c(=N)n(CCOc2ccc(OC)cc2)c2ccccc21	i	i	i	i	i	i
Cc1ccc(NC(=O)Cn2nnc(C(=O)NCc3ccc4c(c3)OCO4)c2N)cc1	i	i	i	18.1	i	i
O=c1/c(=C\c2ccc(O)cc2)sc2nc(-c3ccccc3)c(-c3ccccc3)n12	i	i	i	i	i	i
CC(=O)OCC(=O)[C@@]1(O)CC[C@H]2[C@@H]3CCC4=CC(=O)C=C[C@]4(C)[C@H]3[C@@H](O)C[C@@]21C	i	i	i	i	i	i
Cc1cc(Cl)cc(Cl)c1OCC(=O)NCc1ccco1	i	i	i	22	i	i
